Values after ≈ are worked out from the molar mass of the structure shown. Active and inactive are the calls of the source. The rule behind the calls is not given here.
Experiments:
Type in all cases: functional
Candida albicans [1] = test: Antifungal activity against Candida albicans ATCC 10231 assessed as growth inhibition at pH 7 incubated for 20 hrs in presence of 10% beef serum; conditions: for MIC: ATCC 10231, 20 h, read-out: MIC100
In short: (§1)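 Agar dilution in Sabouraud dextrose agar at pH 5.6 or 7.0, with or without 10% beef serum. C. albicans and M. mucedo were incubated 20 h at 37°; A. niger and T. mentagrophytes 5 days at 28°. The value is the minimal µg/ml giving 100% inhibition. Steps were 1 µg/ml up to 10, 2 up to 20, then 10 up to 100 µg/ml maximum.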

Candida albicans [2] = test: Antifungal activity against Candida albicans ATCC 10231 assessed as growth inhibition at pH 5.6 incubated for 20 hrs in absence of 10% beef serum; conditions: for MIC: ATCC 10231, 20 h, read-out: MIC100; in short: as §1
Candida albicans [3] = test: Antifungal activity against Candida albicans ATCC 10231 assessed as growth inhibition at pH 5.6 incubated for 20 hrs in presence of 10% beef serum; conditions: for MIC: ATCC 10231, 20 h, read-out: MIC100; in short: as §1
Candida albicans [4] = test: Antifungal activity against Candida albicans ATCC 10231 assessed as growth inhibition at pH 7 incubated for 20 hrs in absence of 10% beef serum; conditions: for MIC: ATCC 10231, 20 h, read-out: MIC100; in short: as §1
Aspergillus niger [5] = test: Antifungal activity against Aspergillus niger ATCC 1004 assessed as growth inhibition at pH 5.6 incubated for 5 days in absence of 10% beef serum; conditions: for MIC: ATCC 1004, 120 h, read-out: MIC100; in short: as §1
Aspergillus niger [6] = test: Antifungal activity against Aspergillus niger ATCC 1004 assessed as growth inhibition at pH 5.6 incubated for 5 days in presence of 10% beef serum; conditions: for MIC: ATCC 1004, 120 h, read-out: MIC100; in short: as §1
Aspergillus niger [7] = test: Antifungal activity against Aspergillus niger ATCC 1004 assessed as growth inhibition at pH 7 incubated for 5 days in absence of 10% beef serum; conditions: for MIC: ATCC 1004, 120 h, read-out: MIC100; in short: as §1
Aspergillus niger [8] = test: Antifungal activity against Aspergillus niger ATCC 1004 assessed as growth inhibition at pH 7 incubated for 5 days in presence of 10% beef serum; conditions: for MIC: ATCC 1004, 120 h, read-out: MIC100; in short: as §1
Mucor mucedo [9] = test: Antifungal activity against Mucor mucedo ATCC 7941 assessed as growth inhibition at pH 5.6 incubated for 20 hrs in absence of 10% beef serum; conditions: for MIC: ATCC 7941, 20 h, read-out: MIC100; in short: as §1
Mucor mucedo [10] = test: Antifungal activity against Mucor mucedo ATCC 7941 assessed as growth inhibition at pH 5.6 incubated for 20 hrs in presence of 10% beef serum; conditions: for MIC: ATCC 7941, 20 h, read-out: MIC100; in short: as §1
Mucor mucedo [11] = test: Antifungal activity against Mucor mucedo ATCC 7941 assessed as growth inhibition at pH 7 incubated for 20 hrs in absence of 10% beef serum; conditions: for MIC: ATCC 7941, 20 h, read-out: MIC100; in short: as §1
Mucor mucedo [12] = test: Antifungal activity against Mucor mucedo ATCC 7941 assessed as growth inhibition at pH 7 incubated for 20 hrs in presence of 10% beef serum; conditions: for MIC: ATCC 7941, 20 h, read-out: MIC100; in short: as §1
[13] = system: Trichophyton mentagrophytes; test: Antifungal activity against Trichophyton mentagrophytes ATCC 9129 assessed as growth inhibition at pH 5.6 incubated for 5 days in absence of 10% beef serum; conditions: for MIC: ATCC 9129, 120 h, read-out: MIC100; in short: as §1
[14] = system: Trichophyton mentagrophytes; test: Antifungal activity against Trichophyton mentagrophytes ATCC 9129 assessed as growth inhibition at pH 5.6 incubated for 5 days in presence of 10% beef serum; conditions: for MIC: ATCC 9129, 120 h, read-out: MIC100; in short: as §1
[15] = system: Trichophyton mentagrophytes; test: Antifungal activity against Trichophyton mentagrophytes ATCC 9129 assessed as growth inhibition at pH 7 incubated for 5 days in absence of 10% beef serum; conditions: for MIC: ATCC 9129, 120 h, read-out: MIC100; in short: as §1
[16] = system: Trichophyton mentagrophytes; test: Antifungal activity against Trichophyton mentagrophytes ATCC 9129 assessed as growth inhibition at pH 7 incubated for 5 days in presence of 10% beef serum; conditions: for MIC: ATCC 9129, 120 h, read-out: MIC100; in short: as §1

SMILES	MIC (Candida albicans [1]) [µg/mL]	MIC (Candida albicans [2]) [µg/mL]	MIC (Candida albicans [3]) [µg/mL]	MIC (Candida albicans [4]) [µg/mL]	MIC (Aspergillus niger [5]) [µg/mL]	MIC (Aspergillus niger [6]) [µg/mL]	MIC (Aspergillus niger [7]) [µg/mL]	MIC (Aspergillus niger [8]) [µg/mL]	MIC (Mucor mucedo [9]) [µg/mL]	MIC (Mucor mucedo [10]) [µg/mL]	MIC (Mucor mucedo [11]) [µg/mL]	MIC (Mucor mucedo [12]) [µg/mL]	MIC [13] [µg/mL]	MIC [14] [µg/mL]	MIC [15] [µg/mL]	MIC [16] [µg/mL]	MIC100 (Aspergillus niger [6])	MIC100 (Aspergillus niger [8])	MIC100 (Aspergillus niger [5])	MIC100 (Aspergillus niger [7])	also measured
COC(=O)/C=C/CI	18	16 (≈ 70.8 µM)	30	20 (≈ 88.5 µM)	30 (≈ 133 µM)	40	30 (≈ 133 µM)	40	9 (≈ 39.8 µM)	10	9 (≈ 39.8 µM)	8	< 1	3	2 (≈ 8.85 µM)	4	–	–	–	–	–
CCCCOC(=O)/C=C/CI	30	10 (≈ 37.3 µM)	20	12 (≈ 44.8 µM)	30 (≈ 112 µM)	70	20 (≈ 74.6 µM)	70	2 (≈ 7.46 µM)	5	4 (≈ 14.9 µM)	7	< 1	3	< 1	7	–	–	–	–	–
CCCCCOC(=O)/C=C/CI	50	5 (≈ 17.7 µM)	40	12 (≈ 42.5 µM)	40 (≈ 142 µM)	–	30 (≈ 106 µM)	–	4 (≈ 14.2 µM)	9	3 (≈ 10.6 µM)	12	< 1	4	2 (≈ 7.09 µM)	10	inactive	inactive	–	–	–
COC(=O)/C=C/CCl	–	–	–	–	–	–	–	–	60 (≈ 446 µM)	80	80 (≈ 595 µM)	90	4 (≈ 29.7 µM)	40	60 (≈ 446 µM)	60	inactive	inactive	inactive	inactive	MIC100 (Candida albicans [1]): inactive; MIC100 (Candida albicans [2]): inactive; MIC100 (Candida albicans [3]): inactive; MIC100 (Candida albicans [4]): inactive
CCCOC(=O)/C=C/CI	20	10 (≈ 39.4 µM)	16	12 (≈ 47.2 µM)	30 (≈ 118 µM)	60	30 (≈ 118 µM)	60	2 (≈ 7.87 µM)	5	3 (≈ 11.8 µM)	6	< 1	3	2 (≈ 7.87 µM)	7	–	–	–	–	–
COC/C=C/C(=O)OC	–	–	–	–	–	–	–	–	–	–	–	–	–	–	–	–	–	–	–	–	MIC100 (Mucor mucedo [9]): inactive; MIC100 [13]: inactive
CCCCCCOC(=O)/C=C/CBr	90	20 (≈ 80.3 µM)	70	20 (≈ 80.3 µM)	–	–	–	–	14 (≈ 56.2 µM)	40	16 (≈ 64.2 µM)	50	< 1	14	4 (≈ 16.1 µM)	30	inactive	inactive	inactive	inactive	–
C[C@@H]1[C@H](O)[C@@H](C)/C=C/C=C/C=C/C=C/C=C/C=C/C=C/[C@H](O[C@@H]2O[C@H](C)[C@@H](O)[C@H](N)[C@@H]2O)C[C@@H]2O[C@](O)(C[C@@H](O)C[C@@H](O)[C@H](O)CC[C@@H](O)C[C@@H](O)CC(=O)O[C@H]1C)C[C@H](O)[C@H]2C(=O)O [AMPHOTERICIN B]	< 1	< 1	< 1	< 1	< 1	< 1	< 1	< 1	< 1	< 1	< 1	< 1	< 1	< 1	< 1	< 1	–	–	–	–	–
CCCCCCOC(=O)/C=C/CI	90	16 (≈ 54 µM)	80	30 (≈ 101 µM)	–	–	–	–	14 (≈ 47.3 µM)	40	14 (≈ 47.3 µM)	50	< 1	8	3 (≈ 10.1 µM)	20	inactive	inactive	inactive	inactive	–
CCCCOC(=O)/C=C/CBr	40	16 (≈ 72.4 µM)	30	30 (≈ 136 µM)	60 (≈ 271 µM)	100	50 (≈ 226 µM)	80	4 (≈ 18.1 µM)	4	4 (≈ 18.1 µM)	7	< 1	4	3 (≈ 13.6 µM)	8	–	–	–	–	–
COC(=O)/C=C/CF	–	–	–	–	–	–	–	–	–	–	–	–	–	–	–	–	inactive	inactive	inactive	inactive	MIC100 (Candida albicans [1]): inactive; MIC100 (Candida albicans [2]): inactive; MIC100 (Candida albicans [3]): inactive; MIC100 (Candida albicans [4]): inactive; MIC100 (Mucor mucedo [9]): inactive; MIC100 (Mucor mucedo [10]): inactive; MIC100 (Mucor mucedo [11]): inactive; MIC100 (Mucor mucedo [12]): inactive; MIC100 [13]: inactive; MIC100 [14]: inactive; MIC100 [15]: inactive; MIC100 [16]: inactive
CC1/C=C/C=C/C=C/C=C/C=C/C=C/C=C/C(OC2O[C@H](C)[C@@H](O)[C@H](N)[C@@H]2O)CC(O)C(C(=O)O)C(O)CC(=O)CC(O)CC(O)CC(O)CC(=O)CCCC(=O)CC(=O)OC1C(C)CC(C)C(O)CC(=O)c1ccc(N)cc1 (stereo partly drawn)	2	< 1	< 1	< 1	2 (≈ 1.8 µM)	5	5 (≈ 4.51 µM)	7	< 1	< 1	< 1	< 1	< 1	< 1	3 (≈ 2.7 µM)	9	–	–	–	–	–

Source: ChEMBL document CHEMBL3271984, “Antifungal activity of 4-substituted crotonic acid esters” (1976)
